# Source: PubChem BioAssay
# The source made the active and inactive calls.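 The calls were made as follows, unless noted: active = inhibition at or above 50% at 10 µM; inactive = inhibition below 50%.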
# Columns and labels:
# [1] = inhibitors of TNFa-induced NFkB p65 translocation, primary screen, imaging, HUVEC, MLSMR starter and 10KST1 sets (AID 438;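 active = inhibition above 20% together with a positive visual image hit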;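 also: compound added about 3h40 before a 20 min TNFalpha stimulation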;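 as to inhibition: signal is the nuclear over cytoplasmic p65 intensity ratio per well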); details: HUVEC TNFa-induced p65 nuclear translocation; cell count: measured here: nuclei count (cytotoxicity indicator), at 2.08 µM; inhibition: at 2 µM, stronger effect = higher value, 0% TNFa-plus-vehicle, 100% no-TNFa wells
# [2] = reduction of polyQ htt aggregates in cells – imaging, exon1htt(103Q)mCFP cells, high-content imaging, primary screen (AID 483;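 active = visual image review flags a hit and inhibition of aggregation exceeds 20%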;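 also: compound exposure lasted 3 days before fixation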;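 as to nuclei count: percent of the per-plate median nuclei count of sample wells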); details: exon1htt(103Q)mCFP cell line, aggregate imaging, at 2 µM; inhibition of aggregation: stronger effect = higher value; nuclei count: measured here: cell count, toxicity
# [3] = endothelial E-selectin expression blockers – imaging, HUVEC, immunofluorescence, MLSMR starter and 10KST1 sets, primary screen (AID 487;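 active = visually confirmed hit in the image check and inhibition above 20%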;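 as to inhibition: signal is fraction of cell area covered by stained E-selectin grains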;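 as to nuclei count: 100% = median nuclei count of all wells on the same plate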); details: HUVEC TNFalpha-induced E-selectin immunofluorescence imaging, at 2 µM; inhibition: stronger effect = higher value; nuclei count: measured here: cell number, toxicity
# [4] = target: Voltage-gated potassium channel subunit beta-2 (Rattus norvegicus) (UniProt P62483); assay: inhibitors of rat Kvbeta2 reductase activity – biochemical, NADPH fluorescence, primary screen (AID 622;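 active = fluorescence slope higher than the sample average by over 3 SD, cut at about -0.22 in these data, passing the limit was not always enough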;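 also: slope of raw intensity against log time taken from 70 to 1610 s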); details: recombinant KvBeta, 4-cyanobenzaldehyde reduction, at 10 µM, stronger effect = higher value
# Sequence of Voltage-gated potassium channel subunit beta-2 (Rattus norvegicus) (P62483 whole entry, looked up): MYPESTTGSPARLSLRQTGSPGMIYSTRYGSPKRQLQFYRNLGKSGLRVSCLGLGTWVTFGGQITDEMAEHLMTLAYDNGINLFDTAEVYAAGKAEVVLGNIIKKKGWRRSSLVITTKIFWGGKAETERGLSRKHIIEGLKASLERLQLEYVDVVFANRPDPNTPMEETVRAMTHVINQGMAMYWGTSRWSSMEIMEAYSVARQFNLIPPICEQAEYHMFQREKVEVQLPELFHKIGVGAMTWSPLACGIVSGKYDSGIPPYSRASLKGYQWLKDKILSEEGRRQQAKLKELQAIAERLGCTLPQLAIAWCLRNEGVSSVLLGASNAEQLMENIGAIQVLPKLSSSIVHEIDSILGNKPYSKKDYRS
# [5] = target: Voltage-gated potassium channel subunit beta-2 (Rattus norvegicus) (UniProt P62483); assay: enhancers of rat Kvbeta2 NADPH turnover – biochemical, NADPH fluorescence, primary screen (AID 623;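 active = NADPH fluorescence slope more negative than the mean of all samples by about 3 SD, 99.7% confidence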;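 also: fluorescence intensity change per second fitted from 20 to 320 s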); details: Recombinant KvBeta, NADPH fluorescence decrease slope, 10 min; at 10 µM; stronger effect = lower value
# [6] = target: Muscarinic acetylcholine receptor M4 (Homo sapiens) (UniProt P08173); assay: M4-linked GIRK flux change, two-sided – cell-based, HEK293 M4/GIRK, thallium flux, BTC-AM, M4 allosteric agonist project, primary screen (AID 625;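 active = fluorescence slope after compound addition differing from the mean of all tested samples at 99.7% confidence, mostly higher but some lower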;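 also: thallium influx through GIRK channels coupled to M4 in HEK293 cells with BTC-AM dye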); details: at 10 µM, actives lie on both sides
# Sequence of Muscarinic acetylcholine receptor M4 (Homo sapiens) (P08173 whole entry, looked up): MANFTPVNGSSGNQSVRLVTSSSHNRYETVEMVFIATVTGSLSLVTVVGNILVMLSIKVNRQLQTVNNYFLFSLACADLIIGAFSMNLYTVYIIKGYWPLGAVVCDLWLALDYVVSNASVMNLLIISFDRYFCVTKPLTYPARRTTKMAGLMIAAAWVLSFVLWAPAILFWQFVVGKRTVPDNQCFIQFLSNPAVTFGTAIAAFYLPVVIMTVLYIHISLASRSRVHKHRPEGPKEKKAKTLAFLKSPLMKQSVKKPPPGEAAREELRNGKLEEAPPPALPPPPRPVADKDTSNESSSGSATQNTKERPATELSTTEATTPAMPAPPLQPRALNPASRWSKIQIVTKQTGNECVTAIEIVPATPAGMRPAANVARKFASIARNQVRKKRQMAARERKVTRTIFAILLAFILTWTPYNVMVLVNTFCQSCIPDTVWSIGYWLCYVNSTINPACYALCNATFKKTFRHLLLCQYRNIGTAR
# Outline: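 Material: HEK293 cells with M4 receptor and GIRK channels; Times: cells overnight at 37 °C, BTC-AM loading 1 h, reads 2 min total; Technique: kinetic BTC-AM fluorescence sampled at 1 Hz, 10 s pre-addition baseline; Read-out basis: slope over 15–24 s of trace normalized to starting intensity; Controls: carbachol positive, DMSO negative.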
# [7] = blockers of RIG-like receptor reporter activation – cell-based, Sendai virus stimulus, luciferase, 10K MLSCN set, TLR/RLR signaling modifier project, primary screen (AID 602276); details: HEK293 RL24 IRF3 luciferase reporter, at 10 µM, stronger effect = higher value;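 also: firefly luciferase from ISG56 promoter only with Renilla not read in this screen; 0% = Sendai virus plus DMSO and 100% = medium plus DMSO without virus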
# [8] = TLR3 IRF3 reporter activation blockers – cell-based, poly I:C stimulus, luciferase, 10K MLSCN set, primary screen (AID 602277;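 active = inhibition of the reporter signal at or above 50%; inactive = inhibition below 50%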); details: HEK293-TLR3 RL24 IRF3 luciferase reporter, at 10 µM, stronger effect = higher value
SMILES,cell count [1],inhibition [1],inhibition of aggregation [2],nuclei count [2] [%],inhibition [3],nuclei count [3] [%],fluorescence slope [4],NADPH fluorescence slope [5],fluorescence slope [6],inhibition [7],inhibition [8]
Cc1ccc(C(=O)CCC2CCCC2=O)cc1 (centres undefined),718,-21.6% (inactive),-2.7% (inactive),86.9,22.6% (inactive),97.8,-0.263 (inactive),-3.8e-05 (inactive),0.00558 (inactive),-20.4% (inactive),-124% (inactive)
Cc1ccc(C(=O)Nc2ccc3c(c2)OCO3)o1,466,0% (inactive),-13.9% (inactive),106,-17.5% (inactive),121,-0.603 (inactive),-2.2e-05 (inactive),0.00576 (inactive),-40.3% (inactive),-49.6% (inactive)
Cc1nc(SCC#N)c2c(C)c(C)sc2n1,818,-4.3% (inactive),-3.4% (inactive),101,-84.3% (inactive),118,-0.551 (inactive),-2.7e-05 (inactive),0.00593 (inactive),10.7% (inactive),-9.75% (inactive)
COc1ccc(NC(=O)Nc2cc(C)ccc2OC)cc1,217,8.3% (inactive),-1.8% (inactive),98.6,-133% (inactive),120,-0.422 (inactive),-0.00041 (inactive),0.00547 (inactive),-39.1% (inactive),-80.2% (inactive)
COC(=O)c1ccc(NC(=O)CN2C(=O)CSC2=O)cc1,454,3.1% (inactive),-17.9% (inactive),113,-41% (inactive),109,-0.404 (inactive),-3e-05 (inactive),0.00594 (inactive),7.22% (inactive),10.7% (inactive)
CN1C(=O)C2(NCCc3c2[nH]c2ccccc32)c2ccccc21 (centres undefined),583,0.7% (inactive),-4.1% (inactive),99.3,-4.8% (inactive),90.7,-0.482 (inactive),-0.000314 (inactive),0.00214 (inactive),20% (inactive),34.7% (inactive)
CC(C)C1N=C2c3ccccc3N=C(SCC(=O)NCCc3ccc(S(N)(=O)=O)cc3)N2C1=O (centres undefined),566,-3.4% (inactive),7.3% (inactive),60.1,-121% (inactive),110,-0.598 (inactive),-3.3e-05 (inactive),0.00596 (inactive),22% (inactive),22% (inactive)
COc1ccc(CCn2c(N)c(C#N)c3nc4ccccc4nc32)cc1OC,397,-2.3% (inactive),-8% (inactive),105,21.9% (inactive),150,-0.52 (inactive),-5.8e-05 (inactive),0.00433 (inactive),17.3% (inactive),13.6% (inactive)
Cc1cc(S(=O)(=O)NC2CCCCC2)ccc1OCC(=O)NCc1ccccn1,346,-8.6% (inactive),7.8% (inactive),96.4,-70.2% (inactive),106,-0.607 (inactive),5.7e-06 (inactive),0.0059 (inactive),20.7% (inactive),34% (inactive)
Cc1ccc(N2CC(C(=O)N3CCN(C(=O)c4ccco4)CC3)CC2=O)cc1 (centres undefined),600,2.2% (inactive),-16.3% (inactive),114,-39.1% (inactive),100,-0.571 (inactive),-5.1e-05 (inactive),0.00509 (inactive),17.5% (inactive),21.1% (inactive)
Cc1cc(NCCCn2ccnc2)n2c(nc3ccccc32)c1C#N,276,-23.5% (inactive),17.7% (inactive),70.2,16.6% (inactive),80.2,-0.501 (inactive),2e-06 (inactive),0.00606 (inactive),-6.75% (inactive),-0.197% (inactive)
CCn1cc(C(=O)N2CCCC2)c(=O)c2cc(S(=O)(=O)N3CCOCC3)ccc21,542,-1% (inactive),-13.1% (inactive),100,14.8% (inactive),113,-0.427 (inactive),-7.4e-05 (inactive),0.00706 (inactive),1.49% (inactive),12.8% (inactive)
NC(=O)C1(N2CCCCC2)CCN(C2CC(=O)N(Cc3cccs3)C2=O)CC1 (centres undefined),378,-2.6% (inactive),5.2% (inactive),82.9,-117% (inactive),84.9,-0.458 (inactive),-3.2e-05 (inactive),0.00707 (inactive),10.3% (inactive),20.4% (inactive)
C=CCn1c(COc2ccccc2F)nnc1SCC(=O)N1CC(=O)Nc2ccccc21,390,-23.5% (inactive),28% (inactive),100,4% (inactive),121,-0.355 (inactive),2.1e-06 (inactive),0.00612 (inactive),-13.7% (inactive),-13.8% (inactive)
